≈ marks a conversion by molar mass, not a printed value.
Assays:
Type in all cases: functional
Candida albicans [1] = experiment: Antifungal activity against Candida albicans ATCC 90028 after 48 hrs by CLSI broth microdilution method; details: ATCC 90028, 48 h
How it was run: (§1)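 Yeast CLSI broth microdilution (M27-A3). Compounds dissolved in DMSO at 100× the top test concentration, then diluted as serial two-fold dilutions in RPMI 1640 to final 0.125–64. Inoculum was 1.0–1.5 × 10^3 cells mL−1, incubated at 35 °C and read for growth at 48 h. MIC is the lowest concentration giving ≥50% growth inhibition versus growth control. Reported as the median of five replicates and as the geometric mean.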

Candida albicans [2] = experiment: Antifungal activity against Candida albicans ATCC 20891 after 48 hrs by CLSI broth microdilution method; details: ATCC 20891, 48 h; how it was run: as §1
Candida albicans [3] = experiment: Antifungal activity against Candida albicans PMC 1011 after 48 hrs by CLSI broth microdilution method; details: PMC 1011, 48 h; how it was run: as §1
Pichia kudriavzevii [4] = experiment: Antifungal activity against Candida krusei DSM 6128 after 48 hrs by CLSI broth microdilution method; details: DSM 6128, 48 h; how it was run: as §1
Pichia kudriavzevii [5] = experiment: Antifungal activity against Candida krusei PMC 0613 after 48 hrs by CLSI broth microdilution method; details: PMC 0613, 48 h; how it was run: as §1
Candida tropicalis [6] = experiment: Antifungal activity against Candida tropicalis PMC 0910 after 48 hrs by CLSI broth microdilution method; details: PMC 0910, 48 h; how it was run: as §1
Candida tropicalis [7] = experiment: Antifungal activity against Candida tropicalis DSM 11953 after 48 hrs by CLSI broth microdilution method; details: DSM 11953, 48 h; how it was run: as §1
Candida parapsilosis [8] = experiment: Antifungal activity against Candida parapsilosis DSM 11224 after 48 hrs by CLSI broth microdilution method; details: Lodderomyces parapsilosis, DSM 11224, 48 h; how it was run: as §1
Candida parapsilosis [9] = experiment: Antifungal activity against Candida parapsilosis ATCC 22019 after 48 hrs by CLSI broth microdilution method; details: Lodderomyces parapsilosis, ATCC 22019, 48 h; how it was run: as §1
Nakaseomyces glabratus [10] = experiment: Antifungal activity against Candida glabrata PMC 0805 after 48 hrs by CLSI broth microdilution method; details: PMC 0805, 48 h; how it was run: as §1
Nakaseomyces glabratus [11] = experiment: Antifungal activity against Candida glabrata PMC 0807 after 48 hrs by CLSI broth microdilution method; details: PMC 0807, 48 h; how it was run: as §1
Cryptococcus neoformans [12] = experiment: Antifungal activity against Cryptococcus neoformans PMC 2123 after 72 hrs by CLSI broth microdilution method; details: PMC 2123, 72 h
How it was run: (§2)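 Cryptococcus neoformans tested by CLSI broth microdilution in RPMI 1640, with serial two-fold dilutions from DMSO stocks at 100× the top concentration, final 0.125–64. Inoculum was 1.0–1.5 × 10^3 cells mL−1 at 35 °C, with growth read at 72 h. MIC is the lowest concentration with ≥50% growth inhibition versus control. Median of five replicates, plus geometric mean.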

Cryptococcus neoformans [13] = experiment: Antifungal activity against Cryptococcus neoformans PMC 2136 after 72 hrs by CLSI broth microdilution method; details: PMC 2136, 72 h; how it was run: as §2
Cryptococcus neoformans [14] = experiment: Antifungal activity against Cryptococcus neoformans PMC 2115 after 72 hrs by CLSI broth microdilution method; details: PMC 2115, 72 h; how it was run: as §2
Cryptococcus neoformans [15] = experiment: Antifungal activity against Cryptococcus neoformans PMC 2103 after 72 hrs by CLSI broth microdilution method; details: PMC 2103, 72 h; how it was run: as §2
Cryptococcus neoformans [16] = experiment: Antifungal activity against Cryptococcus neoformans PMC 2107 after 72 hrs by CLSI broth microdilution method; details: PMC 2107, 72 h; how it was run: as §2
Cryptococcus neoformans [17] = experiment: Antifungal activity against Cryptococcus neoformans PMC 2102 after 72 hrs by CLSI broth microdilution method; details: PMC 2102, 72 h; how it was run: as §2
Cryptococcus neoformans [18] = experiment: Antifungal activity against Cryptococcus neoformans DSM 11959 after 72 hrs by CLSI broth microdilution method; details: DSM 11959, 72 h; how it was run: as §2
Cryptococcus neoformans [19] = experiment: Antifungal activity against Cryptococcus neoformans PMC 2111 after 72 hrs by CLSI broth microdilution method; details: PMC 2111, 72 h; how it was run: as §2
[20] = tested on: Trichophyton mentagrophytes; experiment: Antifungal activity against Trichophyton mentagrophytes DSM 4870 after 72 hrs by CLSI broth microdilution method; details: DSM 4870, 72 h
How it was run: (§3)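 Dermatophytes tested by CLSI broth microdilution for filamentous fungi (M38-A2). Serial two-fold dilutions of DMSO-dissolved compound in RPMI 1640, final 0.125–64. Inoculum was 0.4–5 × 10^4 CFU mL−1, incubated at 35 °C and read at 72 h. MIC80 is the lowest concentration giving ≥80% growth inhibition versus growth control. Median of five replicates, plus geometric mean.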

[21] = tested on: Trichophyton mentagrophytes; experiment: Antifungal activity against Trichophyton mentagrophytes PMC 6515 after 72 hrs by CLSI broth microdilution method; details: PMC 6515, 72 h; how it was run: as §3
[22] = tested on: Trichophyton mentagrophytes; experiment: Antifungal activity against Trichophyton mentagrophytes PMC 6531 after 72 hrs by CLSI broth microdilution method; details: PMC 6531, 72 h; how it was run: as §3
[23] = tested on: Trichophyton mentagrophytes; experiment: Antifungal activity against Trichophyton mentagrophytes PMC 6509 after 72 hrs by CLSI broth microdilution method; details: PMC 6509, 72 h; how it was run: as §3
[24] = tested on: Trichophyton mentagrophytes; experiment: Antifungal activity against Trichophyton mentagrophytes PMC 6503 after 72 hrs by CLSI broth microdilution method; details: PMC 6503, 72 h; how it was run: as §3
[25] = tested on: Trichophyton mentagrophytes; experiment: Antifungal activity against Trichophyton mentagrophytes PMC 6552 after 72 hrs by CLSI broth microdilution method; details: PMC 6552, 72 h; how it was run: as §3
Nannizzia gypsea [26] = experiment: Antifungal activity against Microsporum gypseum PMC 7303 after 72 hrs by CLSI broth microdilution method; details: PMC 7303, 72 h; how it was run: as §3
Nannizzia gypsea [27] = experiment: Antifungal activity against Microsporum gypseum PMC 7331 after 72 hrs by CLSI broth microdilution method; details: PMC 7331, 72 h; how it was run: as §3
Nannizzia gypsea [28] = experiment: Antifungal activity against Microsporum gypseum DSM 3824 after 72 hrs by CLSI broth microdilution method; details: DSM 3824, 72 h; how it was run: as §3
Candida albicans [29] = experiment: Antifungal activity against Candida albicans PMC 1040R after 48 hrs by CLSI broth microdilution method; how it was run: as §1
Candida albicans [30] = experiment: Antifungal activity against Candida albicans PMC 1041R after 48 hrs by CLSI broth microdilution method; how it was run: as §1
Nakaseomyces glabratus [31] = experiment: Antifungal activity against Candida glabrata PMC 0850R after 48 hrs by CLSI broth microdilution method; how it was run: as §1
Nakaseomyces glabratus [32] = experiment: Antifungal activity against Candida glabrata PMC 0851R after 48 hrs by CLSI broth microdilution method; how it was run: as §1
Nakaseomyces glabratus [33] = experiment: Antifungal activity against Candida glabrata PMC 0852R after 48 hrs by CLSI broth microdilution method; how it was run: as §1
Nakaseomyces glabratus [34] = experiment: Antifungal activity against Candida glabrata PMC 0853R after 48 hrs by CLSI broth microdilution method; how it was run: as §1
Candida albicans [35] = experiment: Antifungal activity against Candida albicans PMC 1042R after 48 hrs by CLSI broth microdilution method; how it was run: as §1
Candida albicans [36] = experiment: Ratio of fluconazole MIC to compound MIC for Candida albicans PMC 1040R after 48 hrs by CLSI broth microdilution method
Candida albicans [37] = experiment: Ratio of fluconazole MIC to compound MIC for Candida albicans PMC 1041R after 48 hrs by CLSI broth microdilution method
Nakaseomyces glabratus [38] = experiment: Ratio of fluconazole MIC to compound MIC for Candida glabrata PMC 0850R after 48 hrs by CLSI broth microdilution method
Nakaseomyces glabratus [39] = experiment: Ratio of fluconazole MIC to compound MIC for Candida glabrata PMC 0851R after 48 hrs by CLSI broth microdilution method
Nakaseomyces glabratus [40] = experiment: Ratio of fluconazole MIC to compound MIC for Candida glabrata PMC 0852R after 48 hrs by CLSI broth microdilution method
Nakaseomyces glabratus [41] = experiment: Ratio of fluconazole MIC to compound MIC for Candida glabrata PMC 0853R after 48 hrs by CLSI broth microdilution method
Candida albicans [42] = experiment: Ratio of fluconazole MIC to compound MIC for Candida albicans PMC 1042R after 48 hrs by CLSI broth microdilution method
Candida albicans [43] = experiment: Antifungal activity against Candida albicans ATCC 24433 after 48 hrs by CLSI broth microdilution method; details: ATCC 24433, 48 h; how it was run: as §1
Candida albicans [44] = experiment: Antifungal activity against Candida albicans ATCC 3153 after 48 hrs by CLSI broth microdilution method; details: ATCC 3153, 48 h; how it was run: as §1
Candida albicans [45] = experiment: Antifungal activity against Candida albicans ATCC 10231 after 48 hrs by CLSI broth microdilution method; details: ATCC 10231, 48 h; how it was run: as §1
Candida albicans [46] = experiment: Antifungal activity against Candida albicans ATCC 76615 after 48 hrs by CLSI broth microdilution method; details: ATCC 76615, 48 h; how it was run: as §1
Candida albicans [47] = experiment: Antifungal activity against Candida albicans ATCC 10261 after 48 hrs by CLSI broth microdilution method; details: ATCC 10261, 48 h; how it was run: as §1

O=C(O[C@H](Cn1ccnc1)c1ccc(Cl)cc1)N1CCN(c2ccc(Cl)cc2)CC1
MIC50 (Candida albicans [1]): 0.125 µg/mL (≈ 0.281 µM)
MIC50 (Candida albicans [2]): 0.25 µg/mL (≈ 0.561 µM)
MIC50 (Candida albicans [3]): 0.125 µg/mL (≈ 0.281 µM)
MIC50 (Pichia kudriavzevii [4]): 4 µg/mL (≈ 8.98 µM)
MIC50 (Pichia kudriavzevii [5]): 0.5 µg/mL (≈ 1.12 µM)
MIC50 (Candida tropicalis [6]): 2 µg/mL (≈ 4.49 µM)
MIC50 (Candida tropicalis [7]): 4 µg/mL (≈ 8.98 µM)
MIC50 (Candida parapsilosis [8]): 0.5 µg/mL (≈ 1.12 µM)
MIC50 (Candida parapsilosis [9]): 0.5 µg/mL (≈ 1.12 µM)
MIC50 (Nakaseomyces glabratus [10]): 0.5 µg/mL (≈ 1.12 µM)
MIC50 (Nakaseomyces glabratus [11]): 4 µg/mL (≈ 8.98 µM)
MIC50 (Cryptococcus neoformans [12]): 4 µg/mL (≈ 8.98 µM)
MIC50 (Cryptococcus neoformans [13]): 4 µg/mL (≈ 8.98 µM)
MIC50 (Cryptococcus neoformans [14]): 4 µg/mL (≈ 8.98 µM)
MIC50 (Cryptococcus neoformans [15]): 4 µg/mL (≈ 8.98 µM)
MIC50 (Cryptococcus neoformans [16]): 2 µg/mL (≈ 4.49 µM)
MIC50 (Cryptococcus neoformans [17]): 4 µg/mL (≈ 8.98 µM)
MIC50 (Cryptococcus neoformans [18]): 4 µg/mL (≈ 8.98 µM)
MIC50 (Cryptococcus neoformans [19]): 2 µg/mL (≈ 4.49 µM)
MIC80 [20]: 16 µg/mL (≈ 35.9 µM)
MIC80 [21]: 4 µg/mL (≈ 8.98 µM)
MIC80 [22]: 8 µg/mL (≈ 18 µM)
MIC80 [23]: 8 µg/mL (≈ 18 µM)
MIC80 [24]: 2 µg/mL (≈ 4.49 µM)
MIC80 [25]: 1 µg/mL (≈ 2.25 µM)
MIC80 (Nannizzia gypsea [26]): 1 µg/mL (≈ 2.25 µM)
MIC80 (Nannizzia gypsea [27]): 1 µg/mL (≈ 2.25 µM)
MIC80 (Nannizzia gypsea [28]): 8 µg/mL (≈ 18 µM)
MIC50 (Candida albicans [29]): 32 µg/mL (≈ 71.9 µM)
MIC50 (Candida albicans [30]): 4 µg/mL (≈ 8.98 µM)
MIC50 (Nakaseomyces glabratus [31]): 4 µg/mL (≈ 8.98 µM)
MIC50 (Nakaseomyces glabratus [32]): 8 µg/mL (≈ 18 µM)
MIC50 (Nakaseomyces glabratus [33]): 4 µg/mL (≈ 8.98 µM)
MIC50 (Nakaseomyces glabratus [34]): 4 µg/mL (≈ 8.98 µM)
MIC50 (Candida albicans [35]): 1 µg/mL (≈ 2.25 µM)
Ratio (Candida albicans [36]): 10
Ratio (Candida albicans [37]): 10
Ratio (Nakaseomyces glabratus [38]): 10
Ratio (Nakaseomyces glabratus [39]): 10
Ratio (Nakaseomyces glabratus [40]): 10
Ratio (Nakaseomyces glabratus [41]): 10
Ratio (Candida albicans [42]): 10
MIC50 (Candida albicans [43]): 0.25 µg/mL (≈ 0.561 µM)
MIC50 (Candida albicans [44]): 0.25 µg/mL (≈ 0.561 µM)
MIC50 (Candida albicans [45]): 0.5 µg/mL (≈ 1.12 µM)
MIC50 (Candida albicans [46]): 0.5 µg/mL (≈ 1.12 µM)
MIC50 (Candida albicans [47]): 0.5 µg/mL (≈ 1.12 µM)
